Experimental findings from PMC11579016 (Oncogenesis, 2024) are described below.

In one experiment the target is thrombin (Homo sapiens, UniProt P00734). The experiment can be described thus: Cleavage assay of SAPE-labeled ADAM9 bacteria with thrombin. Format: biochemical. To be noted: 75 nM thrombin, 3 h, FACS. Put shortly:
(§1)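 ADAM9 substrate-displaying bacteria were subcultured 1:100 in LB for 45 min at 37 °C, induced with 0.04% arabinose for 1 h, then labeled with SAPE (final […]) for 1 h. 10^7 bacteria were incubated for 3 h with thrombin (final 75 nM) or dilutions of sonicated PANC-1 lysate, with PBS or reaction buffer as controls. After two PBS washes, SAPE-positive bacteria were counted by flow cytometry, with unlabeled bacteria as the negative control.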

In the next experiment the target is rMMP9 (Homo sapiens, UniProt P14780). The experiment in a line: Cleavage assay of SAPE-labeled ADAM9 bacteria with rMMP9, alone or with S3304. Format: biochemical. As to conditions: 200 nM rMMP9, 3 h, FACS.
rMMP9, sequence (P14780 94-707, species assumed): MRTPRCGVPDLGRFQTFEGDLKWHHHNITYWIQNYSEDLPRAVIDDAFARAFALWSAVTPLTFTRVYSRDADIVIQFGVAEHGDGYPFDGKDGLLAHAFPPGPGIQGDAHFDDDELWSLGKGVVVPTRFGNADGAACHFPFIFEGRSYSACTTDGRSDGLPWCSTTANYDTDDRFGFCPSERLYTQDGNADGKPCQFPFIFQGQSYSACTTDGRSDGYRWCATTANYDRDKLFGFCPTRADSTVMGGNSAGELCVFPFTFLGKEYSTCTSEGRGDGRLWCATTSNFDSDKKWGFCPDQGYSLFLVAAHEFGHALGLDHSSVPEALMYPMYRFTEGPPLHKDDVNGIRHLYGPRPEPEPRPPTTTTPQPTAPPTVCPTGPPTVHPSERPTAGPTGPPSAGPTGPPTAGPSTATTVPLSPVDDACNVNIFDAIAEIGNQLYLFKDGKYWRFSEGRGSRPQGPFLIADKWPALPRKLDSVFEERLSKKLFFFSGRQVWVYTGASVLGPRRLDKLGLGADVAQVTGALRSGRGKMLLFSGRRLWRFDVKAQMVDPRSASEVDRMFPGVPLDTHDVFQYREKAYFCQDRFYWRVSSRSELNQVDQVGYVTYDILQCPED
The next experiment has as its system PANC-1 lysate. The experiment can be described thus: Cleavage assay of SAPE-labeled ADAM9 bacteria with PANC-1 lysate. In kind it is biochemical, human. As to conditions: highest PANC-1 lysate concentration, 3 h, FACS; dose-dependent. Put shortly: as §1

As to PLAQAVRSSK [ADAM9 substrate], on thrombin, the “effect on fluorescence of SAPE-labeled ADAM9 bacteria” value is given as “did not reduce fluorescence”. For the same sequence, at rMMP9, the “effect on SAPE-positivity of ADAM9 bacteria” value is listed as “greatly reduced SAPE-positivity”. The “ADAM9 substrate cleavage by PANC-1 lysate (loss of SAPE-positive bacteria)” value with PANC-1 lysate is recorded as “near-complete”.
